Shown are actives, neighbours in structure and some others; about 4.8% of the full set was active somewhere.
ERa SRC1 pot: enhances coactivator binding to human estrogen receptor alpha; P03372; 86,000 tested, 1.3% active; TR-FRET ERalpha-LBD/SRC-Cy5 coactivator binding, 2 h; 100 = basal binding, no effect; coactivator binding (% of control), % at 25.6 µM; in the data active = activity above about 200%;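 note: binding measured in presence of low estradiol as agonist stimulus; 0% = peptide alone without receptor and 100% = receptor with peptide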
ERa SRC1 inh: blocks coactivator binding to human estrogen receptor alpha; inhibition, % at 25.6 µM; TR-FRET ER-alpha LBD / SRC-1 peptide, estradiol-bound; 86,000 tested, 1.7% active; in the data active = inhibition above about 50%;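 note: 0% = receptor plus peptide control and 100% = peptide only without receptor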
ERb coact inh: ER-beta (human) coactivator binding inhibition | Q92731 | AID 633 | TR-FRET ER-beta LBD / SRC1-Cy5 peptide binding; receptor agonist-loaded with 1 µM estradiol | 86,000 tested, 1.3% active | inhibition, % at 25.6 µM;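 active = compounds whose percent inhibition of the receptor-coactivator binding signal exceeds about 50% in the single-dose screen, limit read from the data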;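 note: 0% = receptor plus peptide wells without compound and 100% = peptide-only wells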
Pyk2 oligo antag: blocks oligomerization of human Pyk2 in cells | Q14289 | Q293 cells, Pyk2 FERM NanoBiT luminescence; stronger effect = lower value | z-score (the deposit names both 25 µM and 10 µM) | 99,000 tested, 0.83% active | AID 1347419;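 active = Z-score of -3 or lower, scaled per plate to the spread of control and sample wells; inactive = z-score above -3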;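 note: negative z-score means lost luminescence so less FERM oligomerization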
RORA act: activates the human nuclear receptor RORA; P35398; CHO-K1 Gal4-RORA LBD luciferase reporter, luminescence; percent increase over mock-subtracted basal signal; activation, % at 10 µM; 65,000 tested, 1.5% active; AID 560;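 active = activation above the mean of all tested compounds plus 3 SD, cut at about 49% in these data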;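 note: 0% = DMSO-treated RORA cells and 100% = added signal equal to DMSO minus mock-transfected cells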
Target sequence (P35398 whole entry, looked up, the tested form may be a part): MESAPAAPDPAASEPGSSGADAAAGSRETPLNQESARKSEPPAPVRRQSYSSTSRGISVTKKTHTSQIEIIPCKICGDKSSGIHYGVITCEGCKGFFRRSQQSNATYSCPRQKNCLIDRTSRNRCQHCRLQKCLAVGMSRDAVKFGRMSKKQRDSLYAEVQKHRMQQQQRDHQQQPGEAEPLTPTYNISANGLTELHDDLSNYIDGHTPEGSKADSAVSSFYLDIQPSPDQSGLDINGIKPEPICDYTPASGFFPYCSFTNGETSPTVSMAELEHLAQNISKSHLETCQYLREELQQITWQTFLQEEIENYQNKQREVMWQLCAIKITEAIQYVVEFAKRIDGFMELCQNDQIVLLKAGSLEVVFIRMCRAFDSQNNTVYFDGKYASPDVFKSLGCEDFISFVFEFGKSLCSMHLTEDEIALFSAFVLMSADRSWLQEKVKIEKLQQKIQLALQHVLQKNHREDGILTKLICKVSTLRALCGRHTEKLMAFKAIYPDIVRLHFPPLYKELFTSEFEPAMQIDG
SF-1 act: activates the human nuclear receptor SF-1. Q13285. CHO-K1 Gal4-SF-1 LBD luciferase reporter; % increase over DMSO SF-1-specific signal. activation, % at 10 µM. 65,000 tested, 1.9% active;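 active = activation above the mean activation of all tested compounds plus 3 SD, cut at about 50% in these data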
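Test system: CHO-K1 cells with Gal4–hSF-1 LBD chimera plus Gal4-driven luciferase; Input: 4,000 cells/well; Compound: 10 µM only; Times: 20 h compound treatment, 37 °C; Measured by: steady-glow luciferase luminescence, read after 15 min reagent incubation; Measure: percent activation versus DMSO; Control set: DMSO and mock-transfected background; Replicates: one test per compound.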
Active calls of the source: *; x = no result shown; [ ] = remark or other dose.

SMILES	ERa SRC1 pot	ERa SRC1 inh	ERb coact inh	Pyk2 oligo antag	RORA act	SF-1 act
Clc1cc(Cl)c(OCc2nc(-c3ccccn3)no2)cc1Cl	100.6	-1.1	-0.7	-0.39	52.2*	33.7
Cc1c(OCC(=O)OC(C)C)ccc2c3c(c(=O)oc12)CCC3	102.9	-10.0	-6.4	1.26	-7.3	-7.8
Cc1ccc(-c2n[nH]c(=S)n2/N=C/C=C\c2ccccc2[N+](=O)[O-])cc1	270.3*[fluorescence artefact?]	52.0*	49.1	-0.16	x	x
O=C(Nc1ncc(Cc2ccccc2)s1)C1COc2ccccc2O1 (configuration not stated)	91.0	-2.6	-12.9	-0.83	x	x
Cc1ccc(C(=O)CSC2=C(C#N)C(c3ccco3)C3=C(CC(C)(C)CC3=O)N2)cc1 (configuration not stated)	200.4*	-0.1	-1.3	0.49	2.4	-7.0
CCOC(=O)CSc1nc(-c2ccncc2)ccc1C#N	108.0	-5.1	-2.9	0.09	16.5	80.5*
Nc1cc(N)nc(SCc2cccnc2)n1	101.9	-3.8	6.4	0.55	3.4	-2.3
CN1CCN(c2c3c(c(C#N)c4nc5ccccc5n24)CCCC3)CC1	99.2	0.2	11.9	x	-28.4	7.2
CCc1nnc(NC(=O)CSc2nc3cccnc3n2Cc2ccccc2)s1	173.9	1.0	14.8	-1.55	x	x
O=C(Nc1ccc2snnc2c1)N1CCOCC1	110.1	-34.3	-27.0	0.54	9.4	9.8
Cc1nc(SCC(=O)Nc2ccc3c(c2)OCCO3)c2oc3ccccc3c2n1	732.5*[fluorescence artefact?]	79.1*[fluorescence artefact?]	40.0	-2.36	-9.4	-2.0
CCCSc1nnc(NC(=O)Nc2ccc(F)cc2)s1	246.9*	10.8	8.4	-1.74	-1.0	-15.3
Cc1nc(NC(=O)C2CC3CCCC(C2)C3=O)sc1C (configuration not stated)	110.0	-11.3	-3.7	-0.13	62.1*	53.7*
COc1ccc(NC(=O)Cn2cc(C(=O)c3ccco3)c3ccccc32)cc1	66.9	24.6	2.4	-3.01*	x	x
Cc1cc(Br)c2[nH]c3c(c2c1)CCCC3=O	81.3	14.6	3.2	-1.03	x	x
O=C(Cc1cccs1)Nc1ccc(C(=O)O)cc1	117.5	0.7	4.1	0.18	1.8	-6.0
CC(=O)N=C(N)Sc1nc2ccccc2[nH]1	100.1	-4.2	0.6	0.96	31.1	98.2*
N#Cc1c(-c2ccccc2)c(-c2ccccc2)n(Cc2ccco2)c1NC(=O)c1cccs1	x	x	x	-2.45	x	x
O=C(CCCn1c(=S)[nH]c2cc3c(cc2c1=O)OCO3)N1CCN(c2ccccc2)CC1	95.8	15.6	13.7	-0.98	9.0	10.9
Cc1ccc(N2C(=O)c3oc4ccccc4c(=O)c3C2c2cccc(O)c2)nc1 (configuration not stated)	87.1	16.0	-0.3	x	42.6	10.9
CCOC(=O)c1cnc(Nc2nc3ccccc3o2)nc1CSc1ncccn1	212.0*[fluorescence artefact?]	54.9*	2.9	x	-9.9	3.6
Cc1nn(-c2ccccc2)c(OC(=O)c2cccs2)c1S(=O)(=O)c1ccc([N+](=O)[O-])cc1	89.6	3.5	1.2	-0.9	x	x
COc1ccc2nc(NC(=O)C3CCCN(S(=O)(=O)c4c(C)noc4C)C3)sc2c1 (configuration not stated)	128.5	-0.7	83.5*[fluorescence artefact?]	x	-5.7	8.6
Cc1nc(SCC(=O)O)c2oc3ccccc3c2n1	107.4	-0.7	-0.7	1.56	-3.7	19.7
CCCc1ccc(Oc2c(-c3ccc(O)c(C)c3O)n[nH]c2C)cc1	114.8	-4.6	4.6	-1.11	-15.0	4.8
SMILES	ERa SRC1 pot	ERa SRC1 inh	ERb coact inh	Pyk2 oligo antag	RORA act	SF-1 act
COc1ccccc1-c1cc(C(=O)NCCc2ccccc2)no1	105.0	-4.1	-6.5	-0.61	x	x
c1ccc(-c2csc(N3CCCCCC3)n2)cc1	79.4	-1.6	5.3	-0.64	7.2	7.8
COc1ccc(C(=O)Nc2ccc3c(c2)Cc2ccccc2-3)cc1	x	x	x	0.44	x	x
NC(=O)COc1ccc(C2c3c(oc4ccccc4c3=O)C(=O)N2CC2CCCO2)cc1 (configuration not stated)	61.3	69.8*	70.2*	0.86	0.2	-4.6
Cc1nc(SCC(=O)Nc2c(C)nn(C)c2C)c2cnn(-c3ccccc3)c2n1	127.9	2.2	-16.2	0.68	x	x
O=C(Nc1ccccc1C(=O)O)c1ccccc1	79.7	39.5	50.6*	-0.39	x	x
Cc1cccc(NC(=O)c2cnc3sccn3c2=O)c1	101.2	3.2	20.8	x	24.3	-2.0
Cn1nc(C(=O)Nc2sccc2C(N)=O)ccc1=O	21.1	62.9*[fluorescence artefact?]	54.3*[fluorescence artefact?]	1.69	18.7	0.5
C/C(=N\NC(=O)c1cccc(F)c1)c1ccc(Br)s1	x	x	x	-0.34	x	x
CNc1nc(N2CCc3ccccc32)ncc1F	122.8	-5.2	-3.2	-0.78	40.7	75.3*
